Test results as given in ChEMBL document CHEMBL2169862, “Synthesis and biological evaluation of 1α,25-dihydroxyvitamin D₃ analogues with a long side chain at C12 and short C17 side chains” (J Med Chem, 2012).
pEC50, pIC50: −log10 of the molar value. Active and inactive are the calls of the source. No cut-off for these calls is given here.

Key:
SW480-ADH [1] = assay: Induction of human SW480-ADH cell differentiation assessed as formation of compact epithelioid islands of highly adherent cells at 10 '-7 M after 48 hrs by phase-contrast microscopy; assay type: functional, cell-based
Method in brief: (§1)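 SW480-ADH colon cancer cells were treated for 48 h with compound or vehicle in medium with charcoal-treated FCS. Differentiation was scored as compact epithelioid islands of highly adherent cells. A representative experiment is shown.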

SW480-ADH [2] = assay: Effect on cellular PIP4K2B mRNA level in human SW480-ADH cells at 10 '-9 to 10 '-7 M after 48 hrs by RT-PCR analysis; assay type: functional, cell-based
Method in brief: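 SW480-ADH cells treated 48 h in medium with charcoal-treated FCS; vehicle controls. Quantitative RT-PCR: 95 °C 10 min, then 40 cycles of 95 °C 15 s and 60 °C 30 s. Expression normalized to RPLP0 by comparative C_T method. Measurements in triplicate.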

Vitamin D3 receptor [3] = target: T1, Vitamin D3 receptor (Homo sapiens, UniProt P11473); assay: Agonist activity at VDR in human MCF7 cells assessed as transcription of CYP24A1 gene after 24 hrs by luciferase reporter gene assay; assay type: functional, cell-based
T1 sequence (P11473 whole entry): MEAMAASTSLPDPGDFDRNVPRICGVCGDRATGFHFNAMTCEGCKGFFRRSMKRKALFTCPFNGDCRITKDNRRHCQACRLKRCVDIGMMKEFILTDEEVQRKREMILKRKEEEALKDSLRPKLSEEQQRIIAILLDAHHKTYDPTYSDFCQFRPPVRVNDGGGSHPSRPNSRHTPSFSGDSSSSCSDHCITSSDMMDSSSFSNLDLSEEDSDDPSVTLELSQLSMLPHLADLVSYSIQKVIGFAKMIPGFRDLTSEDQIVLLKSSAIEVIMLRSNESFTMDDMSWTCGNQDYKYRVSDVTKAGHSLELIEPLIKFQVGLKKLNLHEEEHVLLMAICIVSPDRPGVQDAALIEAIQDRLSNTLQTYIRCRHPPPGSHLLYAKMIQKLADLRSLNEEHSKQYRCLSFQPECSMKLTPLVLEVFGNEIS

MCF7 = assay: Antiproliferative activity against human MCF7 cells at 10 '-7 M after 48 hrs by MTT assay relative to untreated-control; assay type: functional, cell-based
Method in brief: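 MCF-7 cells seeded at 5 × 10⁴ per well, treated 24 h later for 48 h in medium with charcoal-treated FCS; vehicle controls. MTT (0.5 μg/μL) added for 1 h, medium removed, formazan dissolved in DMSO, absorbance read at 570 nm. Three individual experiments averaged; SD shown.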

Mus musculus [4] = assay: Toxicity in CD-1 mouse assessed as body weight loss at 0.3 ug/kg, ip administered every other day for 3 weeks measured on day 21; assay type: organism-based; details: in vivo, 0.0003 mg/kg, 504 h
Method in brief: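 Female CD-1 mice, 6–8 weeks, six per group. Dosed ip in sesame oil every other day for three weeks; vehicle controls. Body weight recorded every other day.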

SW480-ADH [5] = assay: Induction of human SW480-ADH cell differentiation assessed as formation of compact epithelioid islands of highly adherent cells at 10 '-8 M after 48 hrs by phase-contrast microscopy; assay type: functional, cell-based; method in brief: as §1
Mus musculus [6] = assay: Increase in serum Calcium levels in CD-1 mouse at 0.3 ug/kg, ip administered every other day for 3 weeks measured on day 21; assay type: functional
Method in brief: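 Female CD-1 mice, 6–8 weeks, six per group. Dosed ip in sesame oil every other day for three weeks; vehicle controls. Serum calcium measured with a colorimetric calcium kit a day after the last dose (day 21). Shown as percentage of calcium increase over untreated mice, with the 1α,25-(OH)₂D₃ group set to 100%. SD reported.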

Vitamin D3 receptor [7] = target: T1, Vitamin D3 receptor; assay: Binding affinity to VDR assessed as inhibition of fluorescent ligand by fluorescence polarization competition assay

SMILES | Activity (SW480-ADH [1]) | Activity (SW480-ADH [2]) | pEC50 (Vitamin D3 receptor [3]) | Activity (MCF7) | Activity (Mus musculus [4]) | Activity (SW480-ADH [5]) | Activity (Mus musculus [6]) | pIC50 (Vitamin D3 receptor [7])
C=C1/C(=C\C=C2/CC[C@@H](CCCCCCC(C)(C)O)[C@]3(C)[C@@H]([C@H](C)CCCO)CC[C@@H]23)C[C@@H](O)C[C@@H]1O | Active | inactive | 8.24 | Active | Non-toxic | inactive | 1% | 7.80
C=C1/C(=C\C=C2/CC[C@@H](CCCCCCC(C)(C)O)[C@]3(C)[C@@H]([C@H](C)CCO)CC[C@@H]23)C[C@@H](O)C[C@@H]1O | Active | inactive | 8.04 | Active | Non-toxic | inactive | 18% | 7.56
C=C1/C(=C\C=C2/CCC[C@]3(C)[C@@H]([C@H](C)CCCC(C)(C)O)CC[C@@H]23)C[C@@H](O)C[C@@H]1O [CALCITRIOL] | Active | inactive |  | Active | Non-toxic | Active | 100% | 
C=C1/C(=C\C=C2/CC[C@@H](CCCCCCC(C)(C)O)[C@]3(C)[C@@H]([C@H](C)CO)CC[C@@H]23)C[C@@H](O)C[C@@H]1O | Active | inactive | 8.09 | Active | Non-toxic | inactive | 0% | 7.68
